Reference: ChEMBL document CHEMBL1268870 (J Med Chem, 2010)
Active and inactive are the calls of the source. The rule behind the calls is not given here.

Key:
[1] = Inhibition of Torpedo nAChR expressed in Xenopus oocyte assessed as inhibition of ACh-induced channel current
[2] = biological target: T1, 5-hydroxytryptamine receptor 3A (Homo sapiens) (UniProt P46098); assay: Displacement of [3H]GR65630 from 5HT3A receptor expressed in Xenopus oocyte
T1 sequence (whole entry): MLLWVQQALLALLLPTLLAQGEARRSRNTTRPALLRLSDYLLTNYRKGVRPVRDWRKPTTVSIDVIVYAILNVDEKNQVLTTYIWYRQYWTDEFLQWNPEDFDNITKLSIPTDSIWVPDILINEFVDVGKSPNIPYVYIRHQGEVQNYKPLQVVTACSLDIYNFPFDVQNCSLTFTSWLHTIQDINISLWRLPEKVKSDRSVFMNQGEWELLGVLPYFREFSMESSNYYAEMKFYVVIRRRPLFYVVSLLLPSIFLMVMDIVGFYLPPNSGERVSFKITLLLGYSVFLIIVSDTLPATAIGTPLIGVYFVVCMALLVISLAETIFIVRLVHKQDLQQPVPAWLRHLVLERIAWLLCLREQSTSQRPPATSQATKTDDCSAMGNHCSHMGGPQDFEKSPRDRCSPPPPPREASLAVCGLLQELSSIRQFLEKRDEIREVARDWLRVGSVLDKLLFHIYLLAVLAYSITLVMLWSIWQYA

Torpedo = assay: Binding affinity to Torpedo nAChR assessed as photoincorporation in to membrane; assay type: cell membranes; conditions: tested as the 3H-labelled form
Summary of the method: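 Torpedo californica nAChR-rich membranes at 2 mg/mL in Torpedo saline pH 7.0 with 1 mM oxidized glutathione. Incubated 40 min at room temperature with 0.3 μM tritiated probe, ± carbamylcholine, proadifen, tetracaine or PCP, then irradiated at 365 nm for 30 min on ice. Subunits separated by SDS-PAGE. Incorporation measured by fluorography and by scintillation counting of excised bands (two parallel labelings).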

[3] = biological target: T2, GABA-A receptor; alpha-1/beta-2/gamma-2 (Homo sapiens) (UniProt P14867+P47870+P18507); assay: Allosteric modulation of human GABAA alpha-1-beta-2-gamma-2 receptor expressed in Xenopus laevis assessed as enhancement of [3H]flunitrazepam binding up to 10 uM
[4] = biological target: T2, GABA-A receptor; alpha-1/beta-2/gamma-2 (Homo sapiens); assay: Allosteric modulation of human GABAA alpha-1-beta-2-gamma-2 receptor expressed in Xenopus laevis assessed as enhancement of [3H]mucimol binding up to 10 uM
Homo sapiens = species: Homo sapiens; assay: Agonist activity at human GABA-A alpha-1-beta-2-gamma-2 receptor expressed in Xenopus laevis assessed as increase in channel current at saturated concentration by electrophysiology relative to control; assay type: functional
[5] = biological target: T1, 5-hydroxytryptamine receptor 3A (Homo sapiens); assay: Inhibition of 5HT3A receptor expressed in Xenopus oocyte at 20 uM
[6] = biological target: T2, GABA-A receptor; alpha-1/beta-2/gamma-2 (Homo sapiens); assay: Agonist activity at human GABA-A alpha-1-beta-2-gamma-2 receptor expressed in Xenopus laevis assessed as increase in channel current at 5 uM by electrophysiology relative to control; assay type: functional
Xenopus laevis = assay: Anesthetic potency in Xenopus laevis; assay type: functional, organism-based
[7] = biological target: T2, GABA-A receptor; alpha-1/beta-2/gamma-2 (Homo sapiens); assay: Agonist activity at human GABAA alpha-1-beta-2-gamma-2 mutant receptor expressed in Xenopus laevis assessed as increase in channel current at 10 uM by electrophysiology relative to control; assay type: functional
Summary of the method: (§1)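 Oocytes expressing human α1β2(M286W)γ2L GABA-A receptor. Two-electrode voltage clamp at −50 mV, room temperature, ND96 pH 7.5. […] Applications lasted 15–20 s with ~3 min washes.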

[8] = biological target: T2, GABA-A receptor; alpha-1/beta-2/gamma-2 (Homo sapiens); assay: Agonist activity at human GABA-A alpha-1-beta-2-gamma-2 receptor expressed in Xenopus laevis assessed as increase in channel current at 10 uM by electrophysiology relative to control; assay type: functional
[9] = biological target: T2, GABA-A receptor; alpha-1/beta-2/gamma-2 (Homo sapiens); assay: Agonist activity at human GABAA alpha-1-beta-2-gamma-2 mutant receptor expressed in Xenopus laevis assessed as increase in channel current at 5 uM by electrophysiology relative to control; assay type: functional; summary of the method: as §1
[10] = biological target: T1, 5-hydroxytryptamine receptor 3A (Homo sapiens); assay: Inhibition of 5HT3A receptor expressed in Xenopus oocyte at 9 uM
Summary of the method: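 Oocytes injected with ~50 ng human 5-HT3A cRNA. Two-electrode voltage clamp at −50 mV, room temperature, ND96. Compound was pre-applied for 30 s, then co-applied with 100 μM 5-HT for 30 s. Peak current was expressed as a percentage of the mean of the flanking 100 μM 5-HT control currents. Fixed compound concentration of 9 μM.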

Which results are given for `CCOC(=O)c1cncn1C(C)c1ccc(C2(C(F)(F)F)N=N2)cc1` (stereo unspecified)?
IC50 [1]: 4.1 µM; Activity [2]: inactive; Activity (Torpedo): Active; Activity [3]: inactive; Activity [4]: inactive; Activity (Homo sapiens): 1.3%; inhibition [5]: 1.7%

With `CCOC(=O)c1cncn1[C@@H](C)c1ccc(C2(C(F)(F)F)N=N2)cc1` as the molecule, how does the fold change (FC) [6] read?
Its fold change (FC) is 2.2.

And the IC50 [1]?
The IC50 was 4.7 µM.

What about the EC50 (Xenopus laevis) of the same molecule?
Its EC50 is 4.9 µM.

What about the fold change (FC) [7] of the same molecule?
Its fold change (FC) is 2.2.

And the Imax [8]?
The Imax was 0.9%.

What about the fold change (FC) [8] of the same molecule?
Its fold change (FC) is 3.

And the fold change (FC) [9]?
Its fold change (FC) is 1.8.

And the inhibition [10]?
Its inhibition is 29%.

With `CCOC(=O)c1cncn1[C@H](C)c1ccc(C2(C(F)(F)F)N=N2)cc1` as the molecule, how does the IC50 [1] read?
Its IC50 is 11.3 µM.

And the EC50 (Xenopus laevis)?
Its EC50 is 17.1 µM.

And the Imax [8]?
Its Imax is 0.73%.

And the inhibition [10]?
Its inhibition is 34%.

With `CCOC(=O)c1cncn1[C@H](C)c1ccccc1` as the molecule, how does the Activity [2] read?
Its Activity is “inactive”.

And the Activity [3]?
The Activity was “Active”.
